Tests used:
[1] = test system: Shh-LIGHT2 cells; assay: Cytotoxicity by Cell Titer Glo; format: cell-based; settings: for Cytotoxicity: Shh-LIGHT2 cells, cytotoxic above the stated concentration; for cytotoxicity (in words): any concentration
Outline: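 Cell Titer Glo luminescence in Shh-LIGHT2 Gli-reporter cells. Values are approximations read from concentration curves. Where compounds are cytotoxic, the Gli % ECmax is taken at the highest effective non-cytotoxic concentration.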

[2] = test system: Shh signaling; settings: cell lines, human primary keratinocytes, synthetic model of human skin; cited from earlier work
[3] = test system: Gli activity (Shh pathway) in Shh-LIGHT2 cell line; assay: Shh-LIGHT2 Gli-luciferase reporter assay; format: cell-based; settings: for Gli repression / activity in Shh-LIGHT2 (in words): Shh-LIGHT2 cell line, concentrations ranging from 3.9 µM to 125 µM where stated
Outline: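 Shh-LIGHT2 Gli-reporter cells stimulated with ShhN-conditioned DMEM containing 0.5% (v/v) calf serum, then exposed to test compound over a concentration series (3.9 to 125 µM where stated). Gli activity read by Bright Glo luciferase, and cytotoxicity by Cell Titer Glo. EC50 approximated from concentration curves. % ECmax is inhibition relative to cyclopamine's ECmax, or for cytotoxic compounds relative to the highest effective non-cytotoxic concentration.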

[4] = target: ShhN (Homo sapiens, UniProt Q15465); assay: Surface plasmon resonance; format: binding
ShhN, sequence (Q15465 24-197 limits assumed, species assumed): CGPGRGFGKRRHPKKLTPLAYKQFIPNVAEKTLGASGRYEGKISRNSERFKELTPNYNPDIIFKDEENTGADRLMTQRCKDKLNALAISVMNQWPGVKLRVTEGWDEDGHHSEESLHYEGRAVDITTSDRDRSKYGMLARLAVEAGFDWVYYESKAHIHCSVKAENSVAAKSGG
Outline: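 Purified Sonic Hedgehog N-terminal peptide (ShhN) probed by surface plasmon resonance with test compound in PBS containing 5% (v/v) DMSO. Sensorgrams background-subtracted against DMSO. Binding expressed as KD in µM, with off-rates compared from the binding curves.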

Row | Compound | Cytotoxicity [1] | cytotoxicity (in words) [1] | effect on Shh signaling [2] | Gli repression / activity in Shh-LIGHT2 (in words) [3] | % ECmax (footnote e) ([3]; taken relative to mock treatment (reporter values comparable to 6µM cyclopamine), cytotoxic compounds: highest effective non-cytotoxic concentration) [% ^e] | apparent off-rate ([4]; SPR, compared with the (2S, 6R) 13-membered homolog) | Binding / affinity for ShhN by SPR (in words) ([4]; purified ShhN, PBS buffer with 5% (v/v) DMSO)
1 | O=C(C[C@@H]1C/C=C/CCC(=O)O[C@H](c2ccccc2)CNC1=O)NCc1ccc(Cl)cc1 [(0, R, S) (2), robotnikinin] | none | neither compound displayed differences in cytotoxicity at any concentration | blocks Shh signaling | strong concentration-dependent Gli repression | 91 | significantly longer | bound purified ShhN in a stoichiometric manner
2 | O=C(C[C@H]1C/C=C/CCCC(=O)O[C@@H](c2ccccc2)CNC1=O)NCc1ccc(Cl)cc1 [(1, S, R) (3)] | none | neither compound displayed differences in cytotoxicity at any concentration | – | Gli suppression was ablated | – | – | –

Source: paper PMC2796117 (Bioorganic & medicinal chemistry letters, 2009)
